Experimental data: ChEMBL document CHEMBL1150774, “1-[(Imidazolidin-2-yl)imino]indazole. Highly alpha 2/I1 selective agonist: synthesis, X-ray structure, and biological activity” (J Med Chem, 2008)
Activity calls are given as the source filed them. The calls are words filed in the database; no cut-off is given here.

How the values were obtained:
[1] = Displacement of [3H][…] from alpha2 adrenoceptor in Sprague-Dawley rat brain
In short: (§1)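 Crude P2 membranes from male rat brain (250-280 g), washed and stored at -70 °C. 0.2-0.3 mg protein incubated with 11 concentrations (0.01 nM to 100 µM) plus 1 nM [3H]2BFI (I2) or 1 nM [3H]RX821002 (α2). Nonspecific binding: 10 µM BU224 (I2) or 10 µM rauwolscine (α2). Run in triplicate, 45 min at room temperature. Ki by Cheng-Prusoff, 3-4 experiments.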

Nischarin = Nischarin (Rattus norvegicus, UniProt Q4G017); assay: Displacement of [3H]clonidine from imidazoline 1 receptor in Sprague-Dawley rat kidney
Chain of Nischarin (Q4G017 whole entry): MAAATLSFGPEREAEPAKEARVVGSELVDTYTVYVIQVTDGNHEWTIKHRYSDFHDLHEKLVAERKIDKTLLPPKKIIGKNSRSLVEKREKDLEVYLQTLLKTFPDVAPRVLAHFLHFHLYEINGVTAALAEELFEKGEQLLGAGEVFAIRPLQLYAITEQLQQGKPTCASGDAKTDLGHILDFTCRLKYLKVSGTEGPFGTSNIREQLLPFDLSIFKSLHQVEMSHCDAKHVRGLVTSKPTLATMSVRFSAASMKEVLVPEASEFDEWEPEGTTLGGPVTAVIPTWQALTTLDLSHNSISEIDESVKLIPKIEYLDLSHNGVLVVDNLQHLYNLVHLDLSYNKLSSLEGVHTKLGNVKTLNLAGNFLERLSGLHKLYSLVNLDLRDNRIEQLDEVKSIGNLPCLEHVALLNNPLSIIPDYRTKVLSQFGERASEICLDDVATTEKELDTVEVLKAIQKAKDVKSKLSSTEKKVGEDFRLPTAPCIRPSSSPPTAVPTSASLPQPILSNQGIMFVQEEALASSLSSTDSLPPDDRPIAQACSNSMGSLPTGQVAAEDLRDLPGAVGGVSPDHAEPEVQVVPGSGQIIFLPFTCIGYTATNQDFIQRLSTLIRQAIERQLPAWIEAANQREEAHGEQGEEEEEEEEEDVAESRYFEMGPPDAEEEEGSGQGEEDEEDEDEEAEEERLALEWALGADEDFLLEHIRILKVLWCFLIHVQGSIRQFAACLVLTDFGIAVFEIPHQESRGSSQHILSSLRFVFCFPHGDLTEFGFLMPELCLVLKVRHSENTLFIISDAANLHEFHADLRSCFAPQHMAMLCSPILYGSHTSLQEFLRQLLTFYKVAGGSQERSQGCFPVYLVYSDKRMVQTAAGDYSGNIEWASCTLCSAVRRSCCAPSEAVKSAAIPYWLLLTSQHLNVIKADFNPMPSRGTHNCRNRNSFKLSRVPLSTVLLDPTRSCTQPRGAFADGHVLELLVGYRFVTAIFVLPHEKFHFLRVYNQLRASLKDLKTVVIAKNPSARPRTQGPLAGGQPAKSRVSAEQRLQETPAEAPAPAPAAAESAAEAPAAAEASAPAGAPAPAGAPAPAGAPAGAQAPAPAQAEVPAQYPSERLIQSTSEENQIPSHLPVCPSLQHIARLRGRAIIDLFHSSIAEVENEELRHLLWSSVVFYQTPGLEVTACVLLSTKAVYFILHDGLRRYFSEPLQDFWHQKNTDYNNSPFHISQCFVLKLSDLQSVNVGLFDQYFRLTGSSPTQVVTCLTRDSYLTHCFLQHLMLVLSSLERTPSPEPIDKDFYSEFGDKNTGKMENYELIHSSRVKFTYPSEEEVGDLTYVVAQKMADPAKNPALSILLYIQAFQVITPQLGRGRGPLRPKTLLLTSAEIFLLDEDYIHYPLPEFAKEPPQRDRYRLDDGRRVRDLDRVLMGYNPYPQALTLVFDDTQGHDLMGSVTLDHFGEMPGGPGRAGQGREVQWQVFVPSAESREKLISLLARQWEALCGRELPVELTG
In short: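 Crude P2 membranes from male rat kidney (250-280 g), 0.2-0.5 mg protein. Labelled with 3 nM [3H]clonidine; 10 µM rauwolscine present to block α2 sites; specific binding defined by 10 µM rilmenidine. 11 test concentrations. 50 mM Tris-HCl pH 7.4, 45 min at room temperature. Filtration, scintillation counting; IC50 is displacement of 50% of specific binding.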

[2] = Displacement of [3H]2BFI from imidazoline 2 receptor in Sprague-Dawley rat brain; in short: as §1
Rattus norvegicus [3] = species: Rattus norvegicus; assay: Selectivity for Sprague-Dawley rat alpha 2 adrenoceptor over Sprague-Dawley rat imidazoline 1 receptor
Rattus norvegicus [4] = assay: Hypotensive activity in Wistar rat assessed as decrease in mean arterial blood pressure at 0.1 mg/kg, iv after 10 mins; assay type: functional
In short: (§2)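 Male rats (200-250 g) anaesthetised with thiopental 70 mg/kg ip, then maintained at 30 (µg/kg)/min. Saline-thiopental infusion at 1.2 mL/h; 40 min recovery, then 40 min saline. Compound given as iv bolus at 0.1 mg/kg. MAP and HR recorded directly at 100 Hz. ΔMAP and ΔHR taken relative to time 0; 4-7 experiments; repeated-measures ANOVA.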

Rattus norvegicus [5] = assay: Hypotensive activity in Wistar rat assessed as decrease in heart rate at 0.1 mg/kg, iv after 10 mins; assay type: functional; in short: as §2
Rattus norvegicus [6] = assay: Hypotensive activity in Wistar rat assessed as decrease in mean arterial blood pressure at 0.1 mg/kg, iv after 30 mins; assay type: functional; in short: as §2
Rattus norvegicus [7] = assay: Hypotensive activity in Wistar rat assessed as decrease in heart rate at 0.1 mg/kg, iv after 30 mins; assay type: functional; in short: as §2
Rattus norvegicus [8] = assay: Hypotensive activity in Wistar rat assessed as decrease in mean arterial blood pressure at 0.1 mg/kg, iv after 60 mins; assay type: functional; in short: as §2
Rattus norvegicus [9] = assay: Hypotensive activity in Wistar rat assessed as decrease in heart rate at 0.1 mg/kg, iv after 60 mins; assay type: functional; in short: as §2
Rattus norvegicus [10] = assay: Hypotensive activity in Wistar rat assessed as decrease in mean arterial blood pressure at 0.1 mg/kg, iv after 90 mins; assay type: functional; in short: as §2
Rattus norvegicus [11] = assay: Hypotensive activity in Wistar rat assessed as decrease in heart rate at 0.1 mg/kg, iv after 90 mins; assay type: functional; in short: as §2
Rattus norvegicus [12] = assay: Reversal of hypotensive activity in Wistar rat at 10 mg/kg, iv in presence of RX821002; assay type: functional, organism-based; parameters: dose 10 mg/kg
Rattus norvegicus [13] = species: Rattus norvegicus; assay: Hypotensive activity in Wistar rat assessed as mean arterial blood pressure; assay type: functional

Row | SMILES | Ki [1] [µM] | IC50 (Nischarin) [µM] | Ki [2] [µM] | Selectivity ratio (Rattus norvegicus [3]) | Activity (Rattus norvegicus [4]) [mmHg] | Activity (Rattus norvegicus [5]) [bpm] | Activity (Rattus norvegicus [6]) [mmHg] | Activity (Rattus norvegicus [7]) [bpm] | Activity (Rattus norvegicus [8]) [mmHg] | Activity (Rattus norvegicus [9]) [bpm] | Activity (Rattus norvegicus [10]) [mmHg] | Activity (Rattus norvegicus [11]) [bpm] | Activity (Rattus norvegicus [12]) | ED50 (Rattus norvegicus [13]) [µg/kg]
1 | Cc1ccc2nn(N=C3NCCN3)cc2c1 | 45.6 | 13.4 | 11.4 | 0.29 |  |  |  |  |  |  |  |  |  | 
2 | c1ccc2c(c1)nnn2N=C1NCCN1 | > 10 | 84.6 | > 10 | < 8.46 |  |  |  |  |  |  |  |  |  | 
3 | Clc1ccc2nn(N=C3NCCN3)cc2c1 | 74.1 | 24.7 | 33.2 | 0.33 |  |  |  |  |  |  |  |  |  | 
4 | Clc1cccc2nn(N=C3NCCN3)cc12 | 3.14 | 47.8 | 13.1 | 15.3 |  |  |  |  |  |  |  |  |  | 
5 | Cc1ccc2c(cnn2N=C2NCCN2)c1.Cl | 0.0442 | 20.3 | 7.16 | 460 | -4.1 | -104.2 | -3.6 | -3.2 | -4.6 | -1 | -4.9 | -3 |  | 
6 | Cc1cccc2cnn(N=C3NCCN3)c12.Cl | 0.0535 | 0.387 | 2.52 | 7.23 | -14.8 | -110 | -40.6 | -115 | -43.5 | -122.9 | -43.2 | -119.9 | Active | 0.6
7 | Cl.c1ccc2c(c1)cnn2N=C1NCCN1 [MARSANIDINE HYDROCHLORIDE] | 0.0141 | 54.5 | 16.9 | 3880 | -6.9 | -48.5 | -30.9 | -49 | -29 | -31.4 | -22.1 | -9.7 |  | 
8 | Cc1cccc2nn(N=C3NCCN3)cc12 | 11.8 |  | 35.1 |  |  |  |  |  |  |  |  |  |  | 
9 | Cc1ccc2cnn(N=C3NCCN3)c2c1.Cl | 0.0491 |  | 19.2 |  | -13.2 | -71.8 | -23.4 | -43.5 | -20.8 | -26.4 | -11 | -22.2 |  | 
10 | COc1cccc2c1cnn2N=C1NCCN1.Cl | 69.6 | 13.5 | 5.98 | 0.19 | -3.7 | -18.6 | -7.6 | -9.7 | -11 | -12.5 | -12.9 | -11.6 |  | 
11 | Cl.Clc1cccc2c1cnn2N=C1NCCN1 | 0.0616 | 31.5 | 11.1 | 511 | -10.9 | -60.8 | -14 | -32.2 | -12.3 | -24.3 | -10.9 | -19 |  | 
12 | Cc1ccc2cn(N=C3NCCN3)nc2c1 | 50.7 | 19.7 | 42.9 | 0.39 |  |  |  |  |  |  |  |  |  | 
13 | COc1ccc2cnn(N=C3NCCN3)c2c1.Cl | 0.0962 |  | 33.6 |  | -16.5 | -33 | -17.1 | -23.6 | -11.6 | -4.1 | -5.3 | 14.3 |  | 
14 | Cc1nn(N=C2NCCN2)c2ccccc12 | 71.1 |  |  |  |  |  |  |  |  |  |  |  |  | 
15 | c1ccc2nn(N=C3NCCN3)cc2c1 | 78.3 |  | 77.8 |  |  |  |  |  |  |  |  |  |  | 
16 | Cc1cccc2c1cnn2N=C1NCCN1.Cl | 0.0371 | 38.5 | 10.4 | 1040 | -17.7 | -104.2 | -29 | -88.3 | -14.1 | -22.7 | -10.1 | -2.1 |  | 
17 | Cl.Clc1ccc2c(cnn2N=C2NCCN2)c1 | 0.114 | 17 | 20.6 | 149 | -0.2 | 0.6 | -1.4 | 7.2 | -2.8 | 12.8 | -1.1 | 28.6 |  | 
18 | Cl.c1ccc(-c2nn(N=C3NCCN3)c3ccccc23)cc1 | 25.8 | 76.5 | 0.684 | 2.96 | -4.1 | -17.7 | -7.6 | -10.1 | -10 | -11.1 | -11.4 | -12.7 |  | 
19 | Cc1cc2ncn(N=C3NCCN3)c2cc1C | 10.1 |  | > 10 |  |  |  |  |  |  |  |  |  |  | 
20 | c1ccc2c(c1)ncn2N=C1NCCN1 | 6.02 | > 100 | > 10 | > 16.6 |  |  |  |  |  |  |  |  |  | 
